Screening results: PubChem BioAssay, several laboratories
Sampled rows, rich in hits. Any-hit rate of the full collection: about 1.5%.
Runt-CBFb FRET: blocks binding of human RUNX1 Runt domain to CBFb | Q01196+Q13951 | Cerulean-Runt/Venus-CBFb FRET ratio 530/480, 1 h | inhibition, % at 20 µM | actives 0.46% (n = 220,000) | AID 1496;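 active = inhibition over about 50% at 20 µM in the single-dose screen, limit read from the data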;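 note: 0% = DMSO wells and 100% = excess unlabeled CBFb competitor control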
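Assay system: Cerulean-tagged RUNX1 Runt domain (FRET donor) fusion protein / Amount: 100 nM each of Venus-CBFb and Cerulean-Runt domain / Medium: Tris buffer pH 7.5 with salts and BSA / Also added: Venus-CBFb 100 nM / Schedule: 1 h complex formation plus 1 h compound treatment, room temperature / Signal: FRET fluorescence / Read-out: loss of energy transfer signal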
Hck Nef HTS: blocks Nef-activated human Hck kinase. actives 0.68% (n = 220,000). inhibition, % at 20 µM. Recombinant Hck-YEEI plus Nef, Z-Lyte FRET kinase assay. P08631;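 active = Hck-Nef kinase inhibition above about 50%, limit read from the data; inactive = inhibition below that limit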;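 note: 0% = DMSO with Hck plus Nef and 100% = Hck alone without Nef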
Target sequence (P08631 whole entry, looked up): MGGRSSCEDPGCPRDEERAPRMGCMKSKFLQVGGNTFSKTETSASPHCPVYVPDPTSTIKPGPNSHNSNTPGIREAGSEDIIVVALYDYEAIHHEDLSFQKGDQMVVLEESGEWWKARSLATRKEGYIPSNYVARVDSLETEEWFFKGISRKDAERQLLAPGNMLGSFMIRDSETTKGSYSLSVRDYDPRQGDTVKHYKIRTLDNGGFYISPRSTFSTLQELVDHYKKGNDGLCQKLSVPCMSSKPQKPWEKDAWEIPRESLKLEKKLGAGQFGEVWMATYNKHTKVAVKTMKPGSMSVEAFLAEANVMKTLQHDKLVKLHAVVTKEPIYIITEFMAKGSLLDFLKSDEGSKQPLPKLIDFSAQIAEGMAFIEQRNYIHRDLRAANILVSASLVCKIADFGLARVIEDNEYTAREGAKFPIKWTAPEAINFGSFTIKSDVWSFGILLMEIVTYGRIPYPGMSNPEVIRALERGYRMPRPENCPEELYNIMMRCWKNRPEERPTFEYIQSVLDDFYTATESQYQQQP
CaV13 ICDI inh: Disruptors of the CACNA1D IQ motif to Ca2+-dependent inactivation inhibitor domain association, primary screening, Förster resonance energy transfer in intact living …. actives 0.098% (n = 340,000). inhibition, % at 12.3 µM. HEK cells, CFP/YFP FRET ICDI-IQ, plate reader, 10 min; percent FRET-ratio fall versus neutral wells. AID 743397;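 active = mean replicate inhibition of at least 30% and at least 1% of replicates passing that level; inconclusive = only one of the two criteria is met; inactive = neither criterion is met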;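 note: 0% = median of the neutral control wells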
RanGTP-Imp inh: inhibitors of RanGTP-importin-beta interaction, primary screen, biochemical, FRET, CFP-Ran, YFP-importin-beta, homogeneous | inhibition, % (test concentration not listed) | cell-free CFP-Ran/YFP-importin-beta FRET ratio | actives 1.1% (n = 300,000);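 active = more than half of the replicate wells show a fall in the fluorescence ratio signal beyond about 16%, limit read from the data, passing the limit was not always enough; inconclusive = exactly half of the replicate wells pass the set limit; inactive = fewer than half of replicates pass the limit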;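 note: 0% = DMSO wells and 100% = Ran loaded with GDP instead of GTP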
Runt-SMMHC FRET: blocks binding of human RUNX1 Runt domain to CBFb-SMMHC. Q01196+Q13951. Cerulean-Runt/Venus-CBFb-SMMHC FRET ratio 530/480, 1 h. inhibition, % at 20 µM. actives 0.74% (n = 220,000). AID 1434;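 active = mean inhibition across duplicate retests at 20 µM reaching about 50%, limit read from the data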;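 note: 0% = DMSO wells and 100% = wells with excess untagged CBFb-SMMHC; inhibitors lower the FRET ratio by blocking Runt binding to CBFb-SMMHC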
* marks the source's active call; other numbers are inactive results; u = inconclusive; x = no result given.

SMILES | Runt-CBFb FRET | Hck Nef HTS | CaV13 ICDI inh | RanGTP-Imp inh | Runt-SMMHC FRET
Cc1sc(NC(=S)NC(=O)c2ccccc2)c(C#N)c1C | x | 4 | -8 | 0 | x
CCOc1ccc(CCNC(=O)COC(=O)c2ccccc2O)cc1OCC | -2 | 10 | -5 | -1 | -1
N=c1c(C(=O)NCc2ccccc2)cc2c(=O)n3ccccc3nc2n1CCCN1CCOCC1 | 58* | x | x | x | 40
Nc1[nH]nc2nc3ccccc3cc12 | 1 | 32 | -5 | -1 | -4
O=C(O)c1cccc(N/N=C/c2ccc(-c3ccccc3)cc2)c1 | -10 | 4 | 4 | 2 | -11
CCN(CC)CCCN1C(=O)C(O)=C(C(=O)c2cc3ccccc3o2)C1c1ccccn1 (centres undefined) | -1 | 0 | x | x | 0
CSc1ccc(Cn2c(C)c(C(=O)NCc3cccc(Cl)c3)sc2=O)cc1 | x | x | 42* | x | x
CCOC(=O)c1nnn2c1nc(SCC(C)=O)c1ccccc12 | 0 | 13 | -15 | -9 | 0
CC(C)CC[n+]1ccn(-c2nc3ccccc3nc2[N-]S(=O)(=O)c2ccc(Cl)cc2)c1 | 11 | 14 | -17 | 30* | 26
COc1ccc2[nH]c3c(C)c4ccncc4c(C)c3c2c1 | 11 | -4 | x | 45* | 22
C/C(N)=C(/C#N)C(=O)COC(=O)CNC(=O)c1ccc(Cl)cc1Cl | 0 | -4 | 2 | 37* | -23
CCn1c(=S)[nH]c2scc(-c3cccs3)c2c1=O | 6 | 15 | -4 | u | 5
O=C(NNc1c2ccccc2nc2ccccc12)c1cccc(O)c1 | 22 | 1 | -4 | u | 35
CCN1CCN(c2nc3ccccc3nc2C(C#N)S(=O)(=O)c2ccc(C)c(C)c2)CC1 (centres undefined) | 2 | -3 | -5 | 75* | 23
O=C(Nc1ccc2nc(-c3ccco3)c(-c3ccco3)nc2c1)N1CCCCCC1 | -18 | 47 | x | 80* | -126
O=C(CC(C(=O)O)c1c[nH]c2ccccc12)c1ccccc1 (centres undefined) | 1 | 32 | -5 | 42* | 3
N#C/C(=C/c1ccc(-c2cc(C(=O)O)cc(C(=O)O)c2)o1)c1nc2ccccc2s1 | 85* | 28 | x | -69 | 69*
CCCCc1cc(=O)oc2cc(O)cc(O)c12 | 35 | -41 | -7 | 5 | 61*
CCSc1n[nH]c2nc3c(c(=O)n12)C1(CCCC1)Cc1ccccc1-3 | 22 | 10 | -5 | 12 | 62*
O=c1cc(CN2CCOCC2)c2cc(Cl)c(O)cc2o1 | x | x | -7 | 73* | x
CCOc1cc(/C=C(\C#N)C(=O)Nc2ccccc2[N+](=O)[O-])ccc1OCc1cccc2ccccc12 | 1 | 55* | x | x | -5
CSc1nc(NCC(C)C)c2c3c(sc2n1)CN(C)CC3 | 5 | 2 | -9 | 17* | 60
Oc1csc(Cc2nc(-c3ccccc3F)cs2)n1 | 5 | 13 | -5 | 21* | -12
CC1C(=O)N2CCCc3cc(S(=O)(=O)N(C)c4ccccc4)cc1c32 (centres undefined) | x | x | -2 | u | x
C=CCn1c(SCC(=O)NNC(=O)Nc2ccc(C)cc2)nnc1-c1ccccc1 | 1 | 16 | -20 | -1 | -2
SMILES | Runt-CBFb FRET | Hck Nef HTS | CaV13 ICDI inh | RanGTP-Imp inh | Runt-SMMHC FRET
CCOC(=O)CNc1c(-c2ccc(Cl)cc2)nc2cnccn12 | 28 | -15 | -6 | 33* | 60
CCn1nc(NC(=O)c2ccncc2)c2cc3cc(C)ccc3nc21 | 8 | 6 | x | 12 | 22
COc1cccc(-n2c(C)cc(/C=C3\C(=N)N4N=C(CC(=O)N5CCOCC5)SC4=NC3=O)c2C)c1 | x | x | -12 | 16* | x
O=C(Nc1ccc2cn[nH]c2c1)c1c(Cl)cccc1Cl | 5 | 11 | -5 | 1 | 8
CCOC(=O)c1cc2c(=O)n3ccccc3nc2n(Cc2ccco2)c1=NC(=O)c1ccc(OC)cc1 | 89* | 25 | -15 | -1 | 86*
Cc1ccc[n+](-c2nc3ccccc3nc2C(=C=[N-])C#N)c1 | -16 | 3 | -2 | -3 | -2
CC(C)Cn1c(N)c(C(=O)NCCN2CCOCC2)c2nc3ccccc3nc21 | 9 | 43 | -2 | 94* | 95*
COc1ccc(-c2c(C)c3ccc(OCC(C)=O)cc3oc2=O)cc1 | -2 | 7 | x | -1 | 0
O=c1[nH]c2ccccc2c(=O)c2ccccc12 | x | x | -8 | x | x
CCn1nc(NS(=O)(=O)c2ccccc2[N+](=O)[O-])c2cc3cccc(C)c3nc21 | x | x | -4 | -3 | x
Cc1cc(C)c2c(=O)n(CC(=O)Nc3cccc(F)c3)sc2n1 | -8 | -145 | -2 | 0 | 65*
O=C(Cc1nc2ccccc2[nH]1)NCc1ccco1 | 12 | 0 | x | 35* | 10
Cc1cc(C)c2nc(-c3ccccn3)cc(C(=O)Nc3ccc(S(=O)(=O)Nc4cc(C)on4)cc3)c2c1 | -5 | 2 | -6 | -1 | -25
COc1cc(C(=S)N2CCOCC2)ccc1OC(=O)c1cc(OC)c(OC)c(OC)c1 | x | x | -3 | 3 | x
CCCCn1c(NC(=O)c2ccccc2Cl)c(C#N)c2nc3ccccc3nc21 | 84* | 4 | x | -5 | 60*
O=C(CSCC(=O)OCC(=O)N1CCN(C(=O)c2ccco2)CC1)Nc1ccc(Cl)cc1 | x | x | -5 | x | x
Cc1cccn2c(=O)c3cc(C(=O)NC4CCCC4)c(=N)n(CCCN4CCOCC4)c3nc12 | x | x | 16 | 175* | x
COCc1cc(C)nc(SCC(=O)Nc2ccc3c(c2)n(C)c(=O)n3C)c1C#N | x | x | x | 1 | x
COc1ccc(N2CSC3=C(C#N)C(c4cc(OC)c(OC)cc4OC)CC(=O)N3C2)c(OC)c1 (centres undefined) | 29 | -1 | -3 | 0 | 38
COC(=O)C1=CN(C2CC2)C=C(C(=O)OC)C1c1ccc(C(=O)OC)cc1 | 107* | 22 | -5 | 52* | 60*
CC1(C)CC(=O)C=C(Nc2ccc(OCC(F)(F)C(F)F)cc2)C1 | -2 | 1 | -5 | 30* | 0
COCCNC(=O)Nc1ccc2nc(-c3cccs3)c(-c3cccs3)nc2c1 | 15 | 2 | -2 | 120* | 81*
Cc1ccc2nc(NC(=O)c3ccc4ncsc4c3)sc2c1 | 1 | 14 | -5 | 3 | 6
CC(=O)Nc1cccc(-c2ccnc3c2CC(C(=O)NCc2cccc(Cl)c2)O3)c1 (centres undefined) | x | x | 45* | x | x
COc1cc(C(=O)NC(C)c2cc(C)ccc2C)ccc1OCC(=O)N1CCOCC1 (centres undefined) | x | x | -3 | x | x
O=c1[nH]c2cc3c(cc2cc1CN(CCc1ccccc1)Cc1nnnn1CC1CCCO1)OCO3 (centres undefined) | -92 | 3 | -8 | -75 | 62*
